An excerpt weighted towards active compounds, which were near 2.6% of everything screened.
Rce1 inhib – yeast Ras-converting enzyme inhibition; hit rate 0.27% among 290,000; yeast membranes, quenched prenylated peptide cleavage fluorescence; Q03530; calls only; AID 2563;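 active = fall in fluorescence gain of 50% or more versus controls, with final raw signal at or below 3038400; inconclusive = same 50% fall but final raw signal above 3038400; inactive = fall in fluorescence gain under 50%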
Target sequence (Q03530 whole entry, looked up): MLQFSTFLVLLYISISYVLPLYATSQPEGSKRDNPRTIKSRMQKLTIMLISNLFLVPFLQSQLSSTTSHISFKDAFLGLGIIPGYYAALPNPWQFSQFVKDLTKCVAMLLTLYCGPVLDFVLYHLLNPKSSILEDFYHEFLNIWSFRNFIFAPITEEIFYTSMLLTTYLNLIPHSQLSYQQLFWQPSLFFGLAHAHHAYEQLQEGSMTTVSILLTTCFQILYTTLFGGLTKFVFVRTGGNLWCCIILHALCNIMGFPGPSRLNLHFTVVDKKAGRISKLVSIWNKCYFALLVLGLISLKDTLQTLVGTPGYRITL
T cell HTS – T cell immune modulation candidate; response (vesicle binding), % at 7 µM; AID 2052; 2C CD8+ T cell-vesicle binding, flow cytometry; stronger effect = lower value; hit rate 0.068% among 330,000;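 active = response, share of CD8 T cells binding vesicles, and their 90th percentile fluorescence all below set limits, cut at about 80% in these data, passing the limit was not always enough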;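 note: values below 100% mean blocked vesicle binding to the CD8+ T cells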
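Also added: QL9-peptide-loaded Drosophila micro-vesicles bearing Ld, ICAM-1 and B7-1; Test system: purified 2C TCR transgenic mouse naive CD8+ T cells; Measured by: cytometric PE anti-B7-1 and Alexa647 anti-CD8 signals after 1% paraformaldehyde fixation; Timing: binding step 1.5 h, 37 °C, antibody labelling 20 min, ice.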
Rin1 Abl inh – blocks binding of human Rin1 to Abl; TR-FRET Rin1/Abl binding, biochemical; inhibition, % at 7.35 µM; P00519+Q13671; AID 588664; hit rate 0.4% among 360,000; in the data active = inhibition above about 5%, passing the limit was not always enough
GRK2 inh – human GRK2 inhibition via aptamer displacement; P25098; bead flow cytometry, FAM-aptamer displacement from GRK2; inhibition of aptamer binding, % at 10 µM; hit rate 0.59% among 330,000;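 active = inhibition of aptamer binding above 40%, roughly 3 SD of noise, on plates passing a quality check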;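 note: median bead fluorescence of bound FAM aptamer so fluorescent compounds give negative values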
SKN-1 inh – blocks SKN-1 activity in C. elegans; hit rate 0.49% among 360,000; C. elegans VP596 Pgst-4::GFP/RFP ratio, acrylamide-induced, 24 h; inhibition, % at 21.8 µM; AID 624304;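 active = interference check ratio from 0.5 to 1.5 plus GFP to RFP signal ratio inhibition reaching or exceeding a fixed threshold, cut at about 30% in these data, passing the limit was not always enough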
Myeloid diff 2 – promotes myeloid progenitor differentiation; ER-HoxA9 myeloid progenitors, lysozyme-GFP differentiation, flow cytometry; calls only at 10 µM; hit rate 1% among 360,000; AID 624256;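 active = normalized GFP-positive differentiation at or above the plate's own cutoff, the solvent-only control mean plus 3 SD; inconclusive = no clear call, values can overlap the other calls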;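 note: cells exposed to compound for four days before flow analysis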
Large screens that a line does not name were inactive.

CC(C)(C)c1ccc(OCC(=O)Nc2ccc3c4c(cccc24)C(=O)NC3=O)cc1	Myeloid diff 2 active (no result: T cell HTS, GRK2 inh)
COc1ccc(C(=O)Nc2cccc(/C(C)=N/NC(=O)c3ccc([N+](=O)[O-])cc3)c2)cc1OC	Myeloid diff 2 active
Cc1cc(C)c(C(=O)N2CCCC(CNS(=O)(=O)c3cccs3)C2)o1 (centres undefined)	none
COC(=O)C(CC(C)C)NC(=O)C(Cc1ccccc1)NC(=O)C1CCCN1C(=O)OC(C)(C)C (centres undefined)	none
CN(C)c1cc[n+](CC(=O)c2cccs2)cc1	Myeloid diff 2 active
CS(=O)(=O)N(CC(N)=O)c1cccc(Br)c1	none
CC(=O)c1cccc(OCc2cc(C(=O)N3CCSCC3)no2)c1	none
CCC(=O)N(C(=O)CC)N1CCN(c2ccncc2S(=O)(=O)N2CCCCC2)CC1	none (no result: Rce1 inhib)
CCOc1ccc(C2C=C(c3ccc(C)cc3)Nc3ncnn32)cc1 (centres undefined)	T cell HTS 30 (no result: Rin1 Abl inh, SKN-1 inh, Myeloid diff 2)
CCOC(=O)c1cc2ccccc2n1C1CCN(CCc2ccccc2)CC1	none (no result: Rce1 inhib, T cell HTS, Rin1 Abl inh, GRK2 inh)
O=c1[nH]c(=O)n([C@H]2C[C@H](O)[C@@H](CO)O2)cc1C(F)(F)F	Myeloid diff 2 active
CCc1cccc(CC)c1NC(=O)CO/N=C(\N)CC(=O)NC1CCCCC1	none
Clc1ccc(Cc2noc(-c3cccs3)n2)cc1	SKN-1 inh 82
Cc1cc(=O)oc2cc(OCC(=O)NCCc3ccccc3)ccc12	Myeloid diff 2 active
COc1cccc(-c2noc(-c3ccoc3C)n2)c1	SKN-1 inh 56
CC1=C(C(=O)N(C)C)CC(CC(=O)NC(c2ccccc2)c2ccccc2)C(=O)N1CCCN1CCCC1=O (centres undefined)	Myeloid diff 2 active (no result: Rce1 inhib, T cell HTS, GRK2 inh)
O=C(Nc1nc2c(s1)CN(Cc1ccccc1)CC2)C1CCCC1	none
O=C(NC1CCS(=O)(=O)C1)c1cccnc1 (centres undefined)	T cell HTS 27 (no result: Rce1 inhib, Rin1 Abl inh, SKN-1 inh, Myeloid diff 2)
CCOC(=O)c1cnc(SCc2nc(N)nc(Nc3ccc(F)cc3)n2)nc1N	none (no result: Rce1 inhib)
CCOC(=O)Cn1c(-c2nonc2NC(=O)c2ccccc2F)nc2ccccc21	Myeloid diff 2 active
O=C(N/N=C/c1ccc2c(c1)OCO2)c1ccc(COc2cccc3cccnc23)cc1	Myeloid diff 2 active
O=C(COC(=O)c1ccc(Cl)nc1)Nc1ccc2ccccc2c1	SKN-1 inh 47.1 (no result: Rce1 inhib, T cell HTS, GRK2 inh)
OC(CN1C2=NCCN2c2ccccc21)c1ccc(Br)cc1 (centres undefined)	Myeloid diff 2 active
CCN(CC)C(=O)Cn1cc(C(=O)C(=O)NCc2ccco2)c2ccccc21	none
Cc1c(CN2CCCC(C(=O)Nc3cccc(-n4cccn4)c3)C2)cnn1C (centres undefined)	SKN-1 inh 36
CC(=O)NC1CC2CCCC(C1)N2C(=O)Nc1cccc(Cl)c1 (centres undefined)	none (no result: Rce1 inhib, T cell HTS, GRK2 inh)
COc1ccc2c(n1)Sc1nc3ccccc3nc1N2	Myeloid diff 2 active
O=C(NCCc1nnc2ccc(N3CCCCCC3)nn12)c1ccccc1F	none
COc1ccc(CCNS(=O)(=O)c2cc3c4c(c2)CCN4C(=O)CC3)cc1	none
O=C(Nc1nnc([C@H]2C[C@H](O)[C@@H](CO)O2)s1)Nc1cccc2c1CCCC2	none (no result: Rce1 inhib, T cell HTS, GRK2 inh)
Nc1ccc(Sc2nc3ccccc3[nH]2)cc1	none
COCCNc1nc(NCCN2CCNC2=O)c2sccc2n1	none (no result: Rce1 inhib, T cell HTS, GRK2 inh)
NC(=O)c1ccc(C(F)(F)F)cn1	none
COc1cc(OC)c(NS(=O)(=O)c2c(C)[nH]c(=O)[nH]c2=O)cc1Cl	none
O=c1c2ccccc2oc2ccc(Oc3ccccc3)cc12	SKN-1 inh 41.3
CCOC(=O)c1ccc(NC(=O)N2C3CCCC2CC(NC(C)=O)C3)cc1 (centres undefined)	none
CCOC(=O)c1ccc(N=Nc2c(C)c(C#N)c(O)[nH]c2=O)cc1	SKN-1 inh 41
Cn1ncc2c(NCCc3ccccc3)nc(Cl)nc21	SKN-1 inh 35.2 (no result: Rce1 inhib, T cell HTS, GRK2 inh)
COc1ccc(NC(=O)C2CCCNC2)cc1OCC(C)C (centres undefined)	none
COc1ccc(C2CC(c3ccccc3)=NN2S(=O)(=O)c2ccccc2)c(OC)c1 (centres undefined)	none
Clc1cccc(/C=N/N2CCN(Cc3ccccc3)CC2)c1	SKN-1 inh 44
CCCCCN(C(=O)CCC(=O)OCC(=O)NCCc1ccccc1)c1c(N)n(CCCC)c(=O)[nH]c1=O	none (no result: Rce1 inhib, T cell HTS, GRK2 inh)
Cc1cccc(CC(=O)NCCn2c(C)cc3ccccc32)c1	SKN-1 inh 38
Nc1c(N(CCC2=CCCCC2)C(=O)c2ccc([N+](=O)[O-])o2)c(=O)[nH]c(=O)n1Cc1ccccc1	Myeloid diff 2 active
Cc1cccc(NC(=O)CSc2nc(C)nc3c2c(=O)n(C)c(=O)n3C)c1	none (no result: Rce1 inhib, T cell HTS, GRK2 inh)
O=[N+]([O-])c1cccc2cn[nH]c12	Myeloid diff 2 active
Nc1ccc2c(c1)Nc1ccccc1CC2	Myeloid diff 2 active
O=C(/C=C/c1ccco1)N1CCc2ccccc21	SKN-1 inh 58
COc1ccc(C)cc1N(C(=O)c1ccco1)C(C(=O)NC1CCCC1)c1ccc(N2CCOCC2)cc1 (centres undefined)	Myeloid diff 2 active
Cc1ccc(Cn2cc(/C=N/Nc3ccc([N+](=O)[O-])cn3)c3ccccc32)cc1	Myeloid diff 2 active
CCOC(=O)c1c(-c2ccccc2)csc1NC(=O)/C(C#N)=C/c1ccc(OC)c(OC)c1	Myeloid diff 2 active
CN(C)CCNC(=O)CN1C(=O)CSc2ccc(S(=O)(=O)N3CCCCC3)cc21	none
COc1ccc([C@H]2/C=C\CN(S(=O)(=O)/C=C/c3ccccc3)[C@@H](C)C(=O)N2Cc2ccc(F)cc2)cc1	Myeloid diff 2 active
CC(=O)Nc1cc(C(F)(F)F)ccc1OCC1CCCO1 (centres undefined)	SKN-1 inh 37
CC1(c2ccc(OC(F)F)cc2)NC(=O)N(CC(=O)N2c3ccccc3NC(=O)C2(C)C)C1=O (centres undefined)	none (no result: Rce1 inhib)
O=C(COC(=O)c1ccc(F)c(S(=O)(=O)N2CCOCC2)c1)c1ccc(Cl)cc1	none (no result: Rce1 inhib)
CC(=O)COc1ccccc1OC(=O)c1ccco1	none
Clc1ccccc1/C=C/c1ccnc2ccccc12	SKN-1 inh 35
Cc1cc2cc(CNC(=O)c3cccc([N+](=O)[O-])c3)ccc2n1C	SKN-1 inh 47
CCC(=O)N1CCN(c2ccc(NC(=O)c3cc4ccccc4o3)cc2Cl)CC1	Rce1 inhib active, SKN-1 inh 31
CCCOc1ccc(CNC(=O)c2ccc3c(c2)N(CC)CCS3)cc1	Myeloid diff 2 active
Cc1ccc(Nc2nc(-c3cccs3)cs2)nc1	SKN-1 inh 46
CNC(=S)N(CCc1c(C)[nH]c2ccccc12)Cc1cc(OC)c(OC)c(OC)c1	none
O=C(COC(=O)c1ccc2c(c1)OCO2)Nc1ccccc1F	none (no result: Rce1 inhib)
Cc1ccc(Cl)cc1N(CC(=O)NCc1ccc2c(c1)OCO2)S(C)(=O)=O	none
Cc1cccc2cc3c(N)c(C(=O)Nc4ccc(N5CCOCC5)cc4)sc3nc12	none

High-throughput results from PubChem.
